# Measured values of several laboratories.
# Target: Serine/threonine-protein kinase Nek10 (NEK10, Homo sapiens, UniProt Q6ZWH5)
# Sequence (Q6ZWH5 1-1172, as in one of the studies): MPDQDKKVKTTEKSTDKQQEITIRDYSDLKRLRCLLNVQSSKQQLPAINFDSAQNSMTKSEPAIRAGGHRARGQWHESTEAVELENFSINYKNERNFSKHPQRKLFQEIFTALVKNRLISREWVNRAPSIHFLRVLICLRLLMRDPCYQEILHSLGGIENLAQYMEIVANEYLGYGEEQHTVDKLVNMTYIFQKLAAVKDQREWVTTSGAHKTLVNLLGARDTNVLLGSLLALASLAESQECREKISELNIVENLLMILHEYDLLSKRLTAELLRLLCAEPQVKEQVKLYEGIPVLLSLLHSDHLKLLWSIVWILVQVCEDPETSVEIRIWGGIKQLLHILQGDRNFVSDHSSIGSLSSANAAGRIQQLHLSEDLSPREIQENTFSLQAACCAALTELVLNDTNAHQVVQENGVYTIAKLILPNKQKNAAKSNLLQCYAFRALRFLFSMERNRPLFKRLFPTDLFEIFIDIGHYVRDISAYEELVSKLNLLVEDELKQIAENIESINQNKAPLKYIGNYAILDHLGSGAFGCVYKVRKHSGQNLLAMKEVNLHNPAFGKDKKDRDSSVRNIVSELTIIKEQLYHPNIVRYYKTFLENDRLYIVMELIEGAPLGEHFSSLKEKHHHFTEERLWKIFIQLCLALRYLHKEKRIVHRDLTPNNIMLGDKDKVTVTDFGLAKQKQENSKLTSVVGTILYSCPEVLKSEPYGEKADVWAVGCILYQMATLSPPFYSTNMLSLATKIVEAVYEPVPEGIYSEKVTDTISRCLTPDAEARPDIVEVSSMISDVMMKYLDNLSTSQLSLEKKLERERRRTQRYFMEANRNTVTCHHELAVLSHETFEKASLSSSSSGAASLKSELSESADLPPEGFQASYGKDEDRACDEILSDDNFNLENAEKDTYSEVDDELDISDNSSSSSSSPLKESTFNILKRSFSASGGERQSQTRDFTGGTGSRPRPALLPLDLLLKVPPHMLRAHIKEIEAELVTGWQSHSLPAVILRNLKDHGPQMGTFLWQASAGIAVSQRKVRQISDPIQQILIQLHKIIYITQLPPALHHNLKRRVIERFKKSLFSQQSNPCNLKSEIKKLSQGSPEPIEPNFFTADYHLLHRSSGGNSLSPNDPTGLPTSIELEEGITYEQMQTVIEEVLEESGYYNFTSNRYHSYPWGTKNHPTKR
SMILES,assay,conditions,remaining binding
CN(c1nccc(-c2cnn3ncccc23)n1)C1CC1,binding,1 µM,100%
COc1cccc(CNC(=O)c2nc3scc(COCc4ccc(C(=O)O)cc4)c3c(=O)[nH]2)c1,"cell-free assay, competition with immobilised ligand",1 µM,61.7%
O=C(Nc1c[nH]nc1C(=O)NC1CCNCC1)c1cc(F)cc(F)c1,"binding, competition with immobilised ligand",1 µM,100%
N[C@@H]1CCN(c2nccc(-c3cnn4ncccc34)n2)C1,binding,1 µM,100%
O=C(c1ccc(Nc2ncc(Cl)c(-c3ccc(Cl)s3)n2)cc1)N1CCC(N2CCCC2)CC1,"binding, competition with immobilised ligand",1 µM,30%
Nc1ncc2c(n1)-c1c([nH]c3ccc(C#CC4CC4)cc13)CCCC2,"binding, competition with immobilised ligand",1 µM,79%
CN(C)c1nccc(-c2cnn3ncccc23)n1,binding,1 µM,100%
O=C(NCCCN1CCOCC1)c1ccc(Nc2nccc(-c3cc4ccccc4s3)n2)cc1,"binding, competition with immobilised ligand",1 µM,59%
c1cncc(-c2cccc(Nc3nccc(NC4CCCCC4)n3)c2)c1,"binding, competition with immobilised ligand",10 µM,1.6%
CS(=O)(=O)N1CCCC(NC(=O)[C@H](CCC2CCCCC2)NC(=O)c2ccc(CNC(=O)c3cnc4ccccn34)cc2)C1 (some centres unmarked),"cell-free assay, competition with immobilised ligand",0.1 µM,100%
COc1cnc(Nc2cccc(S(N)(=O)=O)c2)nc1N1CCN(c2ccccc2)CC1,"binding, competition with immobilised ligand",1 µM,69%
O=C(Nc1cccnn1)N1CCC(=Cc2cccc(Oc3ccc(C(F)(F)F)cn3)c2)CC1,"cell-free assay, competition with immobilised ligand",1 µM,100%
CN(C)c1nccc(-c2cnc3ncccn23)n1,binding,1 µM,59%
Cc1c[nH]c2nccc(Oc3c(F)cc(Nc4cc(Cl)nc(N)n4)cc3F)c12,"cell-free assay, competition with immobilised ligand",0.1 µM,75%
CNC(=O)[C@@H]1CC[C@@H](n2c(-c3ccc4cnccc4c3)nc3ccc(C(=O)NCc4cccc(C(N)=O)c4)cc32)C1,"binding, competition with immobilised ligand",1 µM,92%
CN(C)c1ncnc(-c2ccc3nc(Nc4cc(CN5CCN(C(=O)CC(F)(F)F)CC5)ccn4)[nH]c3c2)c1Cl,"cell-free assay, competition with immobilised ligand",1 µM,72%
O=C(c1ccc(Nc2ncc(Cl)c(-c3cc4ccccc4s3)n2)cc1)N1CCC(N2CCCC2)CC1,"binding, competition with immobilised ligand",1 µM,74%
